DNMT1 inh: human DNMT1 methyltransferase inhibitors, primary screen, biochemical, molecular beacon, fluorescence, HinP1I cleavage, uHTS | DNA (cytosine-5)-methyltransferase 1 (Homo sapiens), P26358 | inhibition (reported as % activation of signal), % at 10 µM | 360,000 tested, 0.83% active | AID 588458, 2011; in the data active = inhibition above about 50%
LMPTP block: LMPTP phosphatase inhibitors, primary screen, biochemical, fluorescence intensity, uHTS | Low molecular weight phosphotyrosine protein phosphatase (Homo sapiens), P24666 | recombinant LMPTP-A, OMFP fluorogenic substrate | inhibition, % at 20 µM | 360,000 tested, 0.22% active | AID 651560, 2012;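 active = compounds that cut the enzyme signal by at least half of the control window in the single-dose screen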
Target sequence (P24666 whole entry, looked up): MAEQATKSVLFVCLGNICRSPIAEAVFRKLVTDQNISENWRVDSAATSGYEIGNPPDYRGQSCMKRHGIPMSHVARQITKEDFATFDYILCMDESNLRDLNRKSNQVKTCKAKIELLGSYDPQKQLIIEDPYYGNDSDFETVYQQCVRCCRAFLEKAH
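Test system – LMPTP-A phosphatase enzyme · Quantity – 0.625 nM LMPTP-A final · Reagent – OMFP substrate, 400 µM final · Dosing – one test concentration per compound, 20 µM, with 3% DMSO overall · Timing – 50 min enzyme reaction at room temperature, protected from light · Detection – fluorescence intensity · Controls – substrate-only low control, DMSO enzyme-plus-substrate high control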
Scp1 inh: Scp-1 phosphatase inhibitors, primary screen, biochemical, colorimetric, uHTS. 340,000 tested, 0.88% active. Recombinant Scp1, phosphopeptide, malachite green phosphate absorbance. Carboxy-terminal domain RNA polymerase II polypeptide A small phosphatase 1 (Homo …. AID 493091, 2011. inhibition, % at 20 µM;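 active = inhibition above about 50% at 20 µM, limit read from the data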
Target sequence (Q9GZU7 76-261 limits assumed): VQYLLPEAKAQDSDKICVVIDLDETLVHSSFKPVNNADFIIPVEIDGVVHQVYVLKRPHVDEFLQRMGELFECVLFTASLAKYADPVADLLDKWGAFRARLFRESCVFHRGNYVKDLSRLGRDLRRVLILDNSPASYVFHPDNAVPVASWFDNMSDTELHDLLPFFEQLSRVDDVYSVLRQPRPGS
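assay system = SCP-1 phosphatase catalytic domain, residues 76-261 | buffer or medium = 50 mM Tris acetate pH 5.5, 0.005% Tween-20, 10 mM MgCl2 | incubation = enzyme reaction 45 min at room temperature, colour 5 min, stabilisation 30 min | signal = Phosphate-binding colour reagent, absorbance read at 630 nm | measure = % inhibition at 20 µM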
STEP block: STEP phosphatase inhibitors, primary screen, biochemical, fluorescence intensity, uHTS. Tyrosine-protein phosphatase non-receptor type 5 (Homo sapiens), P54829. recombinant STEP, OMFP fluorogenic substrate. inhibition, % at 20 µM. 360,000 tested, 0.25% active;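 active = inhibition at 20 µM, scaled per plate between control wells, above about 37%, limit read from the data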
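Assay system: isolated STEP enzyme / Timing: 20 min at room temperature, dark / Doses: 20 µM, 1% DMSO / Technique: fluorescence intensity, excitation 480 nm, emission 540 nm / Reagent: fluorogenic phosphatase substrate OMFP at 25 µM final / Measure: percent inhibition scaled to no-enzyme and uninhibited-enzyme controls, plate-pattern corrected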
SUMO1 PPI mod: modulators of SUMO1 protein-protein interactions, primary screen, biochemical, uHTS | SUMO1 binding to a labelled peptide, TR-FRET, 1 h | inhibition, % at 20 µM | 360,000 tested, 0.33% active; in the data active = inhibition above about 37%
Target sequence (P63165 whole entry, looked up): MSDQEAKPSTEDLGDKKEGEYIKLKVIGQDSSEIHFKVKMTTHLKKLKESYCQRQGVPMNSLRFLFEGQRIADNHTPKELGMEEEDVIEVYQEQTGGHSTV
NadD block: inhibitors of S. aureus NadD, primary screen, biochemical, colorimetric, uHTS; Nicotinate-nucleotide adenylyltransferase NadD (Staphylococcus aureus N315); purified NadD enzyme, colorimetric absorbance read-out; inhibition, % at 20 µM; 360,000 tested, 0.78% active; in the data active = inhibition above about 26%
STEP inh conf: STEP phosphatase inhibitor hit confirmation, biochemical, fluorescence intensity, single concentration | shares compounds with STEP block | recombinant STEP, OMFP fluorogenic substrate | inhibition, % at 20 µM | 520 tested, 32% active; call rule not given here
Each line names hits and unclear results; the compound was inactive in the other large screens (follow-up assays come after a bar, where shown). Compounds with a hit are over-represented: about 2.3% of the library has one in this group of screens.

Nc1c(C(=O)c2ccc(Br)cc2)oc2ccccc12	STEP block 43 | STEP inh conf inactive
O=C1[C@@H]2[C@@H]3C[C@@H]([C@H]4ON=C(c5ccc(Cl)cc5)[C@@H]34)[C@@H]2C(=O)N1c1ccc2c(c1)OCO2	STEP block 46 | STEP inh conf inactive
S=C(c1cn(CCOc2ccccc2)c2ccccc12)N1CCCC1	STEP block 97 | STEP inh conf 63
COc1ccnc(CSC(N)=Nc2ccccc2OC)c1	STEP block 35 | STEP inh conf inactive
O=C(N/N=C/c1ccccn1)c1cc(-c2ccc(Cl)s2)[nH]n1	STEP block 42 | STEP inh conf inactive
COc1ccc(S(=O)(=O)N=C2C=C(C)C(=O)C(C)=C2)cc1	STEP block 45 | STEP inh conf inactive
Cc1cccc(N2CCN(C(=O)CCNS(=O)(=O)c3ccc4c(c3)oc(=O)n4C)CC2)c1C	STEP block 74 | STEP inh conf inactive
CCCCCCCCC[n+]1cccc2c3ccccc3ccc21	none
CC(=O)N1CCC(N(CCN2CCOCC2)C(=S)Nc2ccc(C)cc2)CC1	STEP block 63 | STEP inh conf 21
NC(=O)CSc1nc2cc(S(=O)(=O)N3CCOCC3)ccc2o1	STEP block 56 | STEP inh conf inactive
CCc1ccc(Nc2nc(N)nc(CSc3nc4ccccc4s3)n2)cc1	STEP block 43 | STEP inh conf inactive
NS(=O)(=O)c1ccc(CCNC(=O)C2Cc3ccccc3CN2C(=O)c2ccco2)cc1 (configuration not stated)	none
CC(C)C[C@H]1CN(CCCC[C@H]2CNC(=O)C(=O)N2CCc2ccc(O)cc2)C(=O)C(=O)N1Cc1ccccc1	none (no result: DNMT1 inh, Scp1 inh, STEP block)
Cc1ccccc1N1CCN(C(=S)c2ccc(-c3cccc([N+](=O)[O-])c3)o2)CC1	STEP block 44 | STEP inh conf 26
O=C(N/N=C/c1ccncc1)c1cccc(S(=O)(=O)Nc2ccc(Cl)cc2)c1	STEP block 74, SUMO1 PPI mod 79 | STEP inh conf 95
O=C(O)/C=C(\Oc1ccccc1)C1(O)CCCCC1	none
CCOc1ccc(N2C(=O)c3cccnc3C2Nc2ccc(F)cc2)cc1 (configuration not stated)	STEP block 52 | STEP inh conf inactive
CCCCNS(=O)(=O)c1cc(-c2nn(C)c(=O)c3ccccc23)ccc1C	STEP block 58 | STEP inh conf inactive
COc1cccc2cc(C(C)=O)c(=O)oc12	none
Cc1ccc(Cn2c(SCCN3CCCCC3)nc3c2c(=O)[nH]c(=O)n3C)cc1	STEP block 61 | STEP inh conf inactive
O=C(N/N=C/c1ccc(OC(=O)c2cccc(Br)c2)cc1)c1cccnc1	none
COc1cccc(C(=O)Nc2ccc(S(=O)(=O)NCc3ccco3)cc2)c1	none
NC(=O)C1(N2CCCCC2)CCN(c2nc(-c3ccccc3)cs2)CC1	none
COc1ccc(NC(=S)N2CCN(c3ncccn3)CC2)c(OC)c1	STEP block 85 | STEP inh conf inactive
CC(C)C(CCNC(=O)CN1C(=O)c2ccccc2C1=O)c1ccco1 (configuration not stated)	none
COc1ccc(NC(=S)NCCCN2CCCC2=O)c(OC)c1	STEP block 46 | STEP inh conf inactive
NS(=O)(=O)c1ccc(NS(=O)(=O)c2ccc(NC(=O)c3ccc(-c4ccccc4)cc3)cc2)cc1	none
COCCN(C(=S)Nc1c(C)cc(C)cc1C)C(C)c1cccnc1 (configuration not stated)	STEP block 50 | STEP inh conf 21
Cn1c(=O)[nH]c(=O)c2c1nc(SCCN1CCCCC1)n2Cc1ccccc1	none
CN(C(=O)Cc1noc2ccccc12)c1ccccc1	none
CCNC(=S)N(CCCN(C)C)Cc1cc2cc3c(cc2[nH]c1=O)OCCO3	none
COc1ccc(-c2csc(N3CCC(C(N)=O)(N4CCCCC4)CC3)n2)cc1	STEP block 71 | STEP inh conf inactive
CNc1nc(Nc2ccc(Br)cc2)nc(N)c1[N+](=O)[O-]	none
CC(C)OCCCNC(=S)Nc1ccc(S(N)(=O)=O)cc1	STEP block 83 | STEP inh conf 36
C[C@H]1CN(C2CCCCC2)C(=O)[C@@H]1CC(=O)Nc1ccccc1	none (no result: Scp1 inh)
COc1cc(Cl)ccc1NC(=S)N(CCN1CCOCC1)C1CCN(C(C)=O)CC1	STEP block 51 | STEP inh conf inactive
COc1ccc([N+](=O)[O-])cc1Nc1ncnc2ccccc12	none
CCN1CCN(CCCN(Cc2ccco2)C(=S)Nc2ccc(C)c(Cl)c2)CC1	none
O=C(CCN1CCC(c2ccc(Cl)s2)=N1)c1ccc(Cl)s1	STEP block 58 | STEP inh conf inactive
Fc1ccc(-n2c(=S)[nH]c3cccnc32)cc1	STEP block 65 | STEP inh conf inactive
N=C1/C(=C/c2cccn2-c2ccc([N+](=O)[O-])cc2)C(=O)N=C2SC=CN12	none
COc1ccc2oc(C(=O)OCC(=O)N(C)CC(=O)Nc3ccc(F)cc3)c(C)c2c1	none
O=C(CSc1c2c(nc3cc(Cl)ccc13)CCCC2)NCCN1CCOCC1	none
CCCCn1c(/C=C/c2ccco2)nc2ccccc21	none
CN1CCN(C(=S)C(=O)Nc2ccccc2)CC1	STEP block 41 | STEP inh conf inactive
CC(=O)N(Cc1cc2ccccc2[nH]c1=O)c1ccc(C)cc1	none
Cc1cc(C)cc(C(=O)N/N=C/c2ccoc2)c1	none

Screening results from PubChem BioAssay.
